Reference: publication PMC6737205 (International Journal of Nanomedicine, 2019)

Key:
Set-up in all cases: species or system mouse
Details in all cases: S180 mice, oral, RGDV-gemcitabine 8.4 μmol/kg/day, gemcitabine 84 μmol/kg/day, every 3 days for 12 days, n=12
[1] = In vivo serum ALT/GPT assay
Method in brief: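 Serum came from male ICR mice bearing subcutaneous S180 tumours (1×10^7 cells, right armpit). Blood was taken 3 hrs after the last oral dose, with saline 10 mL/kg/day as vehicle, and spun at 1000 rpm, 4°C, 10 mins. Serum was incubated with kit matrix at 37°C for 30 mins, then dinitrophenylhydrazine at 37°C for 20 mins, then 0.4 M NaOH. Read at 510 nm; ALT from a standard curve.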

[2] = In vivo serum AST/GOT assay
In vivo serum Cr assay = assay: In vivo serum Cr assay
Method in brief: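 Creatinine was measured with an enzymatic kit on serum from S180 tumour-bearing mice, with blood spun at 1000 rpm, 4°C, 10 mins. Serum plus enzyme solution A was incubated at 37°C for 5 mins and read at 546 nm (A1). After a further 30 mins at 37°C, enzyme solution B was added, incubated 5 mins, and read again at 546 nm (A2). Cr was calculated from the two readings.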

In vivo serum BUN assay = assay: In vivo serum BUN assay
Method in brief: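 BUN was measured by a kit immunoassay on serum from S180 tumour-bearing mice, with blood spun at 3000 rpm, 4°C, 10 mins. Serum was incubated with anti-BUN antibody and streptavidin-HRP at 37°C for 60 mins, then washed 5 times. Chromogen was added at 37°C for 15 mins in the dark, then stop solution. Read at 450 nm within 15 mins; BUN from a standard curve.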

Nc1ccn([C@@H]2O[C@H](CO)[C@@H](O)C2(F)F)c(=O)n1 [gemcitabine]
serum ALT/GPT compared with NS-treated mice [1]: significantly higher than those of NS-treated mice | serum AST/GOT compared with NS-treated mice [2]: significantly higher than those of NS-treated mice | serum Cr compared with NS-treated mice (In vivo serum Cr assay): significantly higher than those of NS-treated mice | serum BUN compared with NS-treated mice (In vivo serum BUN assay): significantly higher than those of NS-treated mice
